Assay outcomes as filed in PubChem BioAssay.
ERp5 block = inhibitors of ERp5-driven insulin aggregation, primary screen, biochemical, turbidity, absorbance 650 nm, single point; Protein disulfide-isomerase A6 (Homo sapiens), Q15084; 90 min; inhibition, % at 9.99 µM; hit rate 0.05% among 350,000;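 active = mean replicate inhibition above about 25%, with every replicate also reaching it, limit read from the data, passing the limit was not always enough; inconclusive = only one of those two criteria met; inactive = neither criterion met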
CFTR F508del cor = F508del CFTR correction, initial screen, CFBE line, single point | CFBE cells, YFP halide quenching; stimulated with forskolin plus potentiator P3; % fluorescence drop versus neutral controls | activity (quench increase), % at 7.58 µM | hit rate 0.36% among 350,000;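 active = mean added fluorescence quench of at least 8% versus neutral control, with both replicates also reaching 8%; inconclusive = only one of the mean or replicate conditions met; inactive = mean below 8% and not both replicates reaching 8%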;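 note: cells transiently co-express mutant CFTR-F508del with the halide-sensitive YFP; corrector assay measuring rescue of mutant channel to the surface after 24 h compound exposure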
DENV2 CPE rescue = inhibitors of DENV2 cytopathic effect, primary screen, cell-based, plate reader, single concentration; CPE inhibition, % at 9.99 µM; hit rate 1.7% among 350,000; DENV2-infected cells, cytopathic effect rescue; in the data active = CPE inhibition above about 20%, passing the limit was not always enough; inconclusive = no clear call, values can overlap the other calls; tested in BHK-21 cells;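 note: 0% = median of neutral control wells and 100% = median of positive control wells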
PDI inh = inhibitors of human PDI, primary screen, biochemical, turbidity, single point, plate reader; Protein disulfide-isomerase (Homo sapiens), P07237; PDI insulin aggregation turbidity, A650, 90 min; inhibition, % at 10 µM; hit rate 0.052% among 350,000; AID 588391, 2011;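 active = mean inhibition across replicates of 30% or more, whatever share of single replicates reach that level; inconclusive = mean inhibition below 30% while every single replicate reaches 30%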
Target sequence (P07237 whole entry, looked up): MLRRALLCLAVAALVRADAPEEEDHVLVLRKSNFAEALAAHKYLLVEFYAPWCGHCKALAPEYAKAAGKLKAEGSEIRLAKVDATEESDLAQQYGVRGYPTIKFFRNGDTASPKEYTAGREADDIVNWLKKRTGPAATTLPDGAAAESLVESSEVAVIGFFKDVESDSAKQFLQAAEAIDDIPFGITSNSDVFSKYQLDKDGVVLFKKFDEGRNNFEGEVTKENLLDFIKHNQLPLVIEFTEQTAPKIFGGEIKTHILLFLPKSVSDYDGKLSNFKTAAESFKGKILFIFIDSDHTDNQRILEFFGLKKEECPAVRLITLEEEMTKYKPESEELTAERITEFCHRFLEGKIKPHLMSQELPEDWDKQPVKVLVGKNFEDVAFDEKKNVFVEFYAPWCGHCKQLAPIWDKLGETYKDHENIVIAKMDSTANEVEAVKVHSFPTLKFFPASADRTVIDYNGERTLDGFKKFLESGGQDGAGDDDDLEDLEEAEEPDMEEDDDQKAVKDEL
Cneo AK release = Cryptococcus neoformans cell lysis inducers, primary screen, AK release luminescence, single concentration. C. neoformans lysis, adenylate kinase release luminescence, 4 h; normalised: neutral wells 0, clomiphene wells 100. lysis activity, % at 15 µM. AID 651654, 2012. hit rate 0.2% among 360,000;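 active = mean lysis activity across replicates of at least 80%, whatever share of replicates individually reach that level; inactive = mean lysis activity below 80%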
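Test system: log-phase Cryptococcus neoformans yeast cells; Quantity: yeast cell density of 5 × 10^6 cells/mL; Buffer or medium: YPD; Doses: single compound concentration per well; Timing: 4 h at 37 °C static, read 1 h later; Measured by: AK luminescence; Read-out basis: lysis from increased AK signal; Control set: Clomiphene as positive control.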
Statin myotox sup = suppressors of statin myotoxicity in C2C12 myotubes, primary screen, cell-based, single point, plate reader; C2C12 myotubes + simvastatin, ATP luminescence, 48 h; scaled: DMSO 0, geranylgeraniol control 100; AID 602340, 2012; hit rate 0.78% among 330,000; rescue of ATP level, % at 7.49 µM;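 active = mean ATP rescue above about 67%, or every replicate alone reaching that limit, limit read from the data, passing the limit was not always enough; inconclusive = no clear call, values can overlap the other calls; inactive = mean under the limit and some replicate under it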;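 note: myotubes were challenged with 10 µM simvastatin during compound exposure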
Starred values were filed as active, the others as inactive; ? = inconclusive; . = no result shown. Only some compounds are listed: those with a hit (about 2.3% of all), similar ones and a draw of the others.

SMILES	ERp5 block	CFTR F508del cor	DENV2 CPE rescue	PDI inh	Cneo AK release	Statin myotox sup
COc1ccccc1C(=O)Nc1ccc2c(c1)OC[C@@H](C)N(CC1CC1)C[C@H](C)[C@@H](OC)CN(C)C2=O	.	1	.	.	.	9
Cc1noc(C)c1S(=O)(=O)Nc1ccc2c(c1)C(=O)N([C@@H](C)CO)C[C@@H](C)[C@@H](CN(C)C(=O)C1CCCCC1)OCCCC[C@@H](C)O2	1	3	-12	.	5	.
C[C@H]1CN([C@@H](C)CO)C(=O)c2cccc(NC(=O)C3CCCCC3)c2O[C@@H]1CN(C)Cc1ccc2c(c1)OCO2	.	-2	.	.	.	-38
C[C@@H]1CN([C@@H](C)CO)C(=O)c2cccc(NC(=O)C3CC3)c2O[C@@H]1CN(C)Cc1ccc(C(=O)O)cc1	1	0	14	.	53	23
O=[N+]([O-])c1ccccc1/C=N/Nc1nccnc1Cl	.	.	.	-3	2	112*
COc1cccc(S(=O)(=O)N2CC[C@H]3[C@H](CO)Nc4ccc(C#Cc5ccccc5)cc4[C@H]32)c1	-4	1	31*	.	-7	-10
CC[C@H](C)C(C(=O)N1CCN(C(=O)OC(C)(C)C)CC1)n1cc(C(CC(C)C)NC(=O)OC(C)(C)C)nn1 (stereo not given in full)	0	-3	32*	-4	-2	12
CC1(c2nnnn2Cc2ccccc2)CCC(=O)N1CCOc1ccccc1 (stereo not given)	3	0	92*	.	.	.
COc1cccc(CNc2ccccc2O)c1OCc1ccccc1F	-3	-2	.	-4	2	96*
C[C@@H]1CN([C@H](C)CO)C(=O)c2cccc(NS(=O)(=O)c3cn(C)cn3)c2O[C@@H]1CN(C)Cc1ccc(C(=O)Nc2ccccc2N)cc1	-6	1	-7	.	.	.
O=C(C1CC(=O)N(c2ccc3c(c2)OCCO3)C1)N1CCN(Cc2ccccc2)CC1 (stereo not given)	-1	2	-5	-7	-2	8
CCNC(=O)C[C@H]1CC[C@H]2[C@@H](COC[C@H](O)CN2C(=O)CC)O1	-6	-1	-4	.	2	0
CCCCn1c(N)c(N(CCOC)C(=O)c2cc(-c3ccco3)nc3ccccc23)c(=O)[nH]c1=O	-1	0	5	-9	0	-6
C[C@@H]1CN([C@H](C)CO)C(=O)c2cccc(NC(=O)c3ccncc3)c2O[C@@H]1CN(C)C(=O)Nc1ccccc1	0	-1	54*	.	2	3
CCOC(=O)C(NC(=O)c1ccccc1)=C(C)C	3	0	1	-1	-3	0
COc1cccc2c1C(=O)c1c(O)c3c(c(O)c1C2=O)C[C@@](O)(C(=O)CO)C[C@@H]3O[C@H]1C[C@H](N)[C@@H](O)[C@H](C)O1	.	.	.	1	-2	-178
COC(=O)CC1OCC=C2CN3CCC45C6=CC(=O)C(=O)C([N+](=O)[O-])=C6NC4C1C2CC35 (stereo not given)	19	-4	5	85*	0	4
O=C(CNC1CCCCC1)NN=C(c1ccccc1)c1ccccc1	-1	12*	5	-1	.	.
Cc1ccc(S(=O)(=O)N(C)C[C@@H]2OCCCC[C@@H](C)Oc3ccc(NC(=O)CCC(F)(F)F)cc3C(=O)N([C@H](C)CO)C[C@@H]2C)cc1	-2	-1	-1	.	11	.
C[C@H]1CCCCO[C@H](CN(C)CC2CCCCC2)[C@@H](C)CN([C@@H](C)CO)C(=O)c2cc(NC(=O)c3ccncc3)ccc2O1	-4	2	-3	.	8	.
CC(=O)Nc1ccc(NC(=O)CSc2nnc(C3CC3)n2C)cc1	.	.	.	8	1	127*
COc1ccccc1N1CCN(S(=O)(=O)CCNC(=O)CCc2ccccc2)CC1	-4	4	119*	1	-1	18
C[C@H]1CCCCO[C@H](CN(C)C(=O)CCC(F)(F)F)[C@@H](C)CN([C@@H](C)CO)C(=O)c2cc(N(C)C)ccc2O1	3	-1	-9	.	-1	-1
C[C@@H]1CN([C@H](C)CO)C(=O)Cc2cc(NC(=O)C3CCCCC3)ccc2O[C@H]1CN(C)Cc1ccc(Cl)c(Cl)c1	-6	-2	2	.	-2	139*
COc1cccc(C(=O)OCC(=O)NC23CC4CC(CC(C4)C2)C3)c1	1	1	4	-4	1	-2
SMILES	ERp5 block	CFTR F508del cor	DENV2 CPE rescue	PDI inh	Cneo AK release	Statin myotox sup
N#Cc1nc(Nc2cc(F)cc(F)c2)c2ncn(CC(F)F)c2n1	-9	1	-3	1	1	-34
CC(=O)O[C@H]1C(=O)[C@@]2(C)C([C@H](OC(=O)c3ccccc3)[C@]3(O)C[C@H](OC(=O)[C@H](O)[C@@H](NC(=O)c4ccccc4)c4ccccc4)C(C)=C1C3(C)C)[C@]1(OC(C)=O)CO[C@@H]1C[C@H]2O (stereo not given in full)	5	18*	-8	.	1	0
CC1(C)CC[C@]2(C(=O)O[C@@H]3O[C@H](CO)[C@@H](O)[C@H](O)[C@H]3O)CC[C@]3(C)C(=CCC4[C@@]5(C)CC[C@H](O[C@@H]6O[C@H](C(=O)O)[C@@H](O[C@H]7OC[C@@H](O)[C@@H](O)[C@@H]7O)[C@H](O)[C@H]6O)C(C)(C)C5CC[C@]43C)[C@@H]2C1 (stereo not given in full)	-2	3	81*	2	-7	-11
CCCC#Cc1cnc2c(c1)C(=O)N([C@H](C)CO)C[C@@H](C)[C@H](CN(C)Cc1ccc(F)cc1)O2	1	0	-9	.	1	11
C[C@H]1CN([C@@H](C)CO)C(=O)c2cc(NC(=O)Nc3ccc(F)cc3)ccc2O[C@H]1CN(C)Cc1ccccc1	-4	-1	25*	.	4	-19
CC(=O)c1ccc(NC(=O)c2ccc(NC(=O)CCS(=O)(=O)c3cccs3)cc2)cc1	-10	-5	.	14	0	-6
CCCC#Cc1ccc2c(c1)O[C@H](CN(C)C)[C@H](C)CN([C@@H](C)CO)S2(=O)=O	-3	0	-5	.	2	9
COc1cc(C(=O)OCCCc2cc3ccccc3c(=O)o2)cc(OC)c1OC	-1	5	?	20	-2	-9
O=C(CSc1n[nH]c(-c2ccco2)n1)Nc1ccc(Br)cc1	-2	2	30*	6	0	8
O=C(Oc1ccc2c(c1)C(=O)c1ccccc1CO2)c1ccccc1	.	.	.	4	-1	107*
